According to ChEMBL document CHEMBL2157892, “Modifications around the hydroxamic acid chelating group of fosmidomycin, an inhibitor of the metalloenzyme 1-deoxyxylulose 5-phosphate reductoisomerase (DXR)” (Bioorg Med Chem Lett, 2012):
The source made the active and inactive calls. The rule behind the calls is not given here.

Tests used:
[1] = Inhibition of Escherichia coli recombinant His6-tagged DXR expressed in Escherichia coli XL-1 blue using DXP as substrate incubated for 2 mins prior to substrate addition measured after 5 mins by spectrophotometric analysis
Method in brief: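 His-tagged E. coli DXR, assayed at pH 7.5. Inhibitor was pre-incubated with enzyme and NADPH for 2 min at 37 °C, then DXP was added to start the reaction. Activity was read as NADPH consumption at 340 nm on a UV–visible spectrophotometer, and IC50 was derived from it.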

Escherichia coli [2] = experiment: Ratio of IC50 for Escherichia coli recombinant His6-tagged DXR without preincubation to IC50 for Escherichia coli recombinant His6-tagged DXR with preincubation
[3] = Inhibition of Escherichia coli recombinant His6-tagged DXR expressed in Escherichia coli XL-1 blue using DXP as substrate after 5 mins by spectrophotometric analysis
Method in brief: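 Recombinant His-tagged E. coli DXR. DXP-to-MEP conversion followed as NADPH consumption at 340 nm by UV–visible spectrophotometry, assay pH 7.5. Enzyme, NADPH and inhibitor were not pre-incubated; the reaction was started by adding DXP. IC50 derived from the rate data.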

[4] = Drug degradation assessed as carbon disulfide production at pH 7.5; type: physicochemical; conditions: buffer
Escherichia coli [5] = experiment: Inhibition of Escherichia coli recombinant His6-tagged DXR expressed in Escherichia coli XL-1 blue using DXP as substrate at 1000 uM after 5 mins by spectrophotometric analysis
Escherichia coli [6] = experiment: Inhibition of Escherichia coli recombinant His6-tagged DXR expressed in Escherichia coli XL-1 blue using DXP as substrate at 1000 uM incubated for 2 mins prior to substrate addition measured after 5 mins by spectrophotometric analysis

Structure (SMILES) | IC50 [1] | Ratio IC50 (Escherichia coli [2]) | IC50 [3] | Drug degradation [4] | inhibition (Escherichia coli [5]) | inhibition (Escherichia coli [6])
O=CN(O)CCCP(=O)(O)O [FOSMIDOMYCIN] | 0.032 µM | 8 | 0.25 µM |  |  | 
CN(CCCP(=O)([O-])O)C(=S)[S-].[Na+].[Na+] |  |  |  | Active | inactive | inactive
NNC(=O)CCCP(=O)(O)O | 1000 µM |  | 1800 µM |  |  | 
CSC(=S)NCCP(=O)(O)O | 2700 µM |  | 2800 µM |  |  | 
CN(O)C(=O)CCCP(=O)(O)O | 0.048 µM | 10 | 0.5 µM |  |  | 
O=P(O)(O)CCc1cccc(O)c1O | 1200 µM |  | 2000 µM |  |  | 
CN(CCP(=O)([O-])O)C(=S)[S-].[Na+].[Na+] |  |  |  | Active | inactive | inactive
O=P(O)(O)CCCc1cccc(O)c1O |  |  |  |  | inactive | inactive
CON(C)C(=O)CCCP(=O)(O)O | 3800 µM |  | 6900 µM |  |  | 
CONC(=O)CCCP(=O)(O)O | 930 µM |  | 11500 µM |  |  | 
CSC(=S)N(C)CCCP(=O)(O)O |  |  |  |  | inactive | inactive
